Laboratory results from ChEMBL document CHEMBL4613292, “5,6-Dihydroxypyrimidine Scaffold to Target HIV-1 Nucleocapsid Protein” (ACS Med Chem Lett, 2020).
Activity calls are given as the source filed them. No cut-off for these calls is given here.

Assays:
[1] = system: Human immunodeficiency virus 1; experiment: (§1) Inhibition of HIV1 Nucleocapsid protein (11 to 55 residues) assessed as reduction in NC-induced cTAR DNA destabilization by measuring intrinsic fluorescence using Alexa488-5'-cTAR-3'-Dabcyl oligonucleotide as substrate at 20 degree C incubated for 15 mins by fluorescence assay
Method in brief: (§2)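 Fluorescence NC-inhibition assay following destabilisation of cTAR DNA, the complement of the HIV-1 transactivation response element, dual-labelled with Alexa488 dye and Dabcyl quencher. NC protein at 1 μM, so the lowest measurable IC50 is 0.5 μM.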

[2] = target: Human immunodeficiency virus type 1 integrase (Human immunodeficiency virus 1) (UniProt Q7ZJM1); experiment: Inhibition of wild type recombinant HIV1 His6-tagged integrase expressed in Escherichia coli BL21 using 18 nucleotide 3'-biotin labeled DNA acceptor as substrate upto 10 uM preincubated for 1 hr followed by substrate addition and further incubated for 90 mins in presence of recombinant LEDGF/p75 by HTRF assay
Human immunodeficiency virus type 1 integrase (Human immunodeficiency virus 1), sequence (Q7ZJM1 as listed by the source): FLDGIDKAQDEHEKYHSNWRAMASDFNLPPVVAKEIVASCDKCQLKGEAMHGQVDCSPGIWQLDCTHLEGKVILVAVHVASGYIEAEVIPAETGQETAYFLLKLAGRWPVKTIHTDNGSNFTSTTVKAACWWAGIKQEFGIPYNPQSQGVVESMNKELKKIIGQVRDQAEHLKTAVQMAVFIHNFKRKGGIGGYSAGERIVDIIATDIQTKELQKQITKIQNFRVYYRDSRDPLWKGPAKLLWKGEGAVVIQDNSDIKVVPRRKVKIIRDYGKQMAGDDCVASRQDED

[3] = as §1; parameters: species or system Human immunodeficiency virus 1; method in brief: as §2
[4] = (§3) Selectivity index, ratio of CC50 for human HeLa cells assessed as reduction in cell viability to EC50 for wild-type HIV1 NL4-3 infected in human TZM-bl cells infected with supernatants from virus-infected human MT2 cells treated with compound for 48 to 72 hrs assessed as reduction in viral replication after 2 days by bright Glo-luciferase reporter gene assay based BiCycle assay; format: toxicity; settings: read-out: Ratio CC50/EC50
Method in brief: (§4)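 Selectivity index is CC50 from the respective cytotoxicity assay (HeLa or PBMC) divided by EC50 from the two-round MT-2/TZM-bl NL4-3 assay.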

[5] = system: Human immunodeficiency virus 1; experiment: as §3, with “Antiviral activity against” for “Selectivity index, ratio of CC50 for human HeLa cells assessed as reduction in cell viability to EC50 for”; format: functional, organism-based; settings: Human immunodeficiency virus 1, NL4-3, TZM
Method in brief: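 Two-round cell assay over the full replication cycle: MT-2 T cells are infected with wild-type reference strain NL4-3 in the first round, and reporter TZM-bl cells are infected in the second round. Values are given as mean ± deviation.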

[6] = Cytotoxicity against phytohemagglutinin and interleukin-2-stimulated human PBMC cells assessed as reduction in cell viability measured after 7 days by MTS assay; format: cell-based
[7] = Cytotoxicity against human HeLa cells assessed as reduction in cell viability; format: cell-based
[8] = Selectivity index, ratio of CC50 for human PBMC cells stimulated with phytohemagglutinin and interleukin-2 assessed as reduction in cell viability measured after 7 days by MTS assay to EC50 for wild-type HIV1 NL4-3 infected in human TZM-bl cells infected with supernatants from virus-infected human MT2 cells treated with compound for 48 to 72 hrs assessed as reduction in viral replication after 2 days by bright Glo-luciferase reporter gene assay based BiCycle assay; format: toxicity; settings: read-out: Ratio CC50/EC50; method in brief: as §4
[9] = Oral bioavailability in C57BL/6 mouse at 5 mg/kg administered as single dose measured up to 24 hrs by LC-MS/MS analysis; format: ADME, organism-based; settings: in vivo
Method in brief: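 C57BL/6 mice were dosed 5 mg/kg orally, with a 2 mg/kg iv reference arm. Plasma was sampled at eight time points up to 24 h.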

[10] = Volume of distribution at steady state in C57BL/6 mouse at 2 mg/kg, iv or 5 mg/kg, po administered as single dose measured up to 24 hrs by LC-MS/MS analysis; format: ADME, organism-based; settings: in vivo, read-out: Vdss
[11] = target: Voltage-gated inwardly rectifying potassium channel KCNH2 (Homo sapiens, UniProt Q12809); experiment: Displacement of Tracer Red from human ERG measured after 4 hrs by fluorescence polarization assay
Voltage-gated inwardly rectifying potassium channel KCNH2, sequence (Q12809 whole entry): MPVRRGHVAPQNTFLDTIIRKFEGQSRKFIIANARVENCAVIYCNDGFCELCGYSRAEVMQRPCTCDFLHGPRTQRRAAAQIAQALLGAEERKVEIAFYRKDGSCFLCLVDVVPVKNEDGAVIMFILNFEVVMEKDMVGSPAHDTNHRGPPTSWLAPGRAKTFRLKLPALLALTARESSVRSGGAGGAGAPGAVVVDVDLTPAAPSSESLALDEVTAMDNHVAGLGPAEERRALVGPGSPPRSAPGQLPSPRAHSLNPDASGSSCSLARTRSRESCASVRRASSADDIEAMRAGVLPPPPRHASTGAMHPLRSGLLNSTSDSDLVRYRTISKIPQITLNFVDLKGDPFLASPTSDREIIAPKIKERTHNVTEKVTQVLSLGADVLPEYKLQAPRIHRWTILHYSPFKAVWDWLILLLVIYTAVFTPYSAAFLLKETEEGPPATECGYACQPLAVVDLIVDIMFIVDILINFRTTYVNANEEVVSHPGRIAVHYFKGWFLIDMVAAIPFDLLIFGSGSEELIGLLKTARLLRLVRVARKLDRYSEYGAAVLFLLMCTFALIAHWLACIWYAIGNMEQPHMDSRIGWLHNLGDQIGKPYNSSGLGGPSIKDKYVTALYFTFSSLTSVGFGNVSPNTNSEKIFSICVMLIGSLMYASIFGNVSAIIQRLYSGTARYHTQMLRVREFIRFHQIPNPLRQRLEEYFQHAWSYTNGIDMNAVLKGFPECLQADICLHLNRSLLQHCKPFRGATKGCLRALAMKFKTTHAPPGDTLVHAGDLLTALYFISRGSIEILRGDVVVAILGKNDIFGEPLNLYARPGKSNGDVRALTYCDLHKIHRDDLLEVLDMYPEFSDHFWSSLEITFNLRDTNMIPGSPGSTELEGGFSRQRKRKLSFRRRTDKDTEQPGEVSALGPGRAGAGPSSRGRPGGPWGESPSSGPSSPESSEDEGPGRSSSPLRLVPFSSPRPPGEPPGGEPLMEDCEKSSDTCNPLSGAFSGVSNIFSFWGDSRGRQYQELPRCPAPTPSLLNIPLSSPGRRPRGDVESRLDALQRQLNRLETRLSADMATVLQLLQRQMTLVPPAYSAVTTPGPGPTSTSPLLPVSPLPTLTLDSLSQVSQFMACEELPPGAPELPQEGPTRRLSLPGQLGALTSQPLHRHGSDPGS

[12] = Clearance in C57BL/6 mouse at 2 mg/kg, iv or 5 mg/kg, po administered as single dose measured up to 24 hrs by LC-MS/MS analysis; format: ADME, organism-based; settings: in vivo
[13] = target: Cytochrome P450 3A4 (Homo sapiens, UniProt P08684); experiment: Inhibition of human microsomal CYP3A4 expressed in baculovirus infected insect cells using luciferin-IPA as substrate preincubated with enzyme/substrate mixture for 30 mins followed by further incubation with NADPH for 30 mins by CYP450 luciferase Glo assay; format: ADME
Cytochrome P450 3A4, sequence (P08684 whole entry): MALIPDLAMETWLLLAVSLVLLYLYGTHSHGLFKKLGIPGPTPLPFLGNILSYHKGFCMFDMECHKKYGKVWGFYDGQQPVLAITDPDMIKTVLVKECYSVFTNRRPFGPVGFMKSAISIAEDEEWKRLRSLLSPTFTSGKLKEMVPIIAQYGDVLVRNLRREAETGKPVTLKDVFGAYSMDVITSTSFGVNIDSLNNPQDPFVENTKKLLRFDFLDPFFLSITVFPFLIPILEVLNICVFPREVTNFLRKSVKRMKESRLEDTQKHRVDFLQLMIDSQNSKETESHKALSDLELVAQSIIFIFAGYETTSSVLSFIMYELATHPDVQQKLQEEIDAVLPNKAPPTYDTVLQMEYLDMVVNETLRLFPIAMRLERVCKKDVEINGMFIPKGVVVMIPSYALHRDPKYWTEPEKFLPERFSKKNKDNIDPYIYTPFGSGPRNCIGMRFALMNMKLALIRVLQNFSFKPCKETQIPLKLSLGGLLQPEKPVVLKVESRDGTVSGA

[14] = system: Human immunodeficiency virus 1; experiment: Antiviral activity against NRTI-resistant HIV1 7401; format: functional, organism-based; settings: Human immunodeficiency virus 1, 7401
[15] = Half life in human plasma at 3 uM by LC-MS/MS analysis; format: ADME, cell-free
[16] = system: Human immunodeficiency virus 1; experiment: as §1, with “Ratio” for “Inhibition”, “of IC50 for NRTI-resistant HIV1 7401 Nucleocapsid protein (11 to 55 residues) using Alexa488-5'-cTAR-3'-Dabcyl oligonucleotide as substrate to IC50 for” for “of”
[17] = system: Human immunodeficiency virus 1; experiment: as §1, with “Ratio” for “Inhibition”, “of IC50 for INI-resistant HIV1 11845 Nucleocapsid protein (11 to 55 residues) using Alexa488-5'-cTAR-3'-Dabcyl oligonucleotide as substrate to IC50 for” for “of”
[18] = Half life in human hepatocytes at 3 uM by LC-MS/MS analysis; format: ADME, cell-based, Hepatocyte
[19] = Half life in C57BL/6 mouse at 2 mg/kg, iv or 5 mg/kg, po administered as single dose measured up to 24 hrs by LC-MS/MS analysis; format: ADME, organism-based; settings: in vivo
[20] = target: T1, Cytochrome P450 1A2 (Homo sapiens, UniProt P05177); experiment: Inhibition of human microsomal CYP1A2 expressed in baculovirus infected insect cells using luciferin-1A2 as substrate preincubated with enzyme-substrate mixture for 30 mins followed by further incubation with NADPH for 30 mins by CYP450 luciferase Glo assay; format: ADME
T1 sequence (P05177 whole entry): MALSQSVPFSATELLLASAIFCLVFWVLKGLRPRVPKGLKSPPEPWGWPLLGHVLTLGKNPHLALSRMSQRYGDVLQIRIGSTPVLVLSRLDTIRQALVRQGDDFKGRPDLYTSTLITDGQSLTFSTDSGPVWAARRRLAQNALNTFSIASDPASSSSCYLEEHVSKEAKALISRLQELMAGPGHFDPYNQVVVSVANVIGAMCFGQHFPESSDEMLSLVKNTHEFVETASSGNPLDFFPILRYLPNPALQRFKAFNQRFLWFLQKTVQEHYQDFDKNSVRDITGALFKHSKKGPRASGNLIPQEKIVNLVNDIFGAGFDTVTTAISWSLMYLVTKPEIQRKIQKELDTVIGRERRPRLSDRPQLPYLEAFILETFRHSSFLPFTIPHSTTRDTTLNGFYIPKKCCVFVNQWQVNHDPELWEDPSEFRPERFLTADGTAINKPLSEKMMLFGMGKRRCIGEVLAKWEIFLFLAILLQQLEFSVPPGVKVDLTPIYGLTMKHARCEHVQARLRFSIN

[21] = Half life in mouse hepatocytes at 3 uM by LC-MS/MS analysis; format: ADME, cell-based, Hepatocyte
[22] = Half life in mouse plasma at 3 uM by LC-MS/MS analysis; format: ADME, cell-free
[23] = system: Human immunodeficiency virus 1; experiment: Antiviral activity against PI-resistant HIV1 11808; format: functional, organism-based; settings: Human immunodeficiency virus 1, 11808
[24] = system: Human immunodeficiency virus 1; experiment: as §1, with “Ratio” for “Inhibition”, “of IC50 for PI-resistant HIV1 11808 Nucleocapsid protein (11 to 55 residues) using Alexa488-5'-cTAR-3'-Dabcyl oligonucleotide as substrate to IC50 for” for “of”
[25] = target: Cytochrome P450 2D6 (Homo sapiens, UniProt P10635); experiment: Inhibition of human microsomal CYP2D6 expressed in baculovirus infected insect cells using luciferin-ME as substrate preincubated with enzyme/substrate mixture for 30 mins followed by further incubation with NADPH for 30 mins by CYP450 luciferase Glo assay; format: ADME
Cytochrome P450 2D6, sequence (P10635 whole entry, the tested form may be a part): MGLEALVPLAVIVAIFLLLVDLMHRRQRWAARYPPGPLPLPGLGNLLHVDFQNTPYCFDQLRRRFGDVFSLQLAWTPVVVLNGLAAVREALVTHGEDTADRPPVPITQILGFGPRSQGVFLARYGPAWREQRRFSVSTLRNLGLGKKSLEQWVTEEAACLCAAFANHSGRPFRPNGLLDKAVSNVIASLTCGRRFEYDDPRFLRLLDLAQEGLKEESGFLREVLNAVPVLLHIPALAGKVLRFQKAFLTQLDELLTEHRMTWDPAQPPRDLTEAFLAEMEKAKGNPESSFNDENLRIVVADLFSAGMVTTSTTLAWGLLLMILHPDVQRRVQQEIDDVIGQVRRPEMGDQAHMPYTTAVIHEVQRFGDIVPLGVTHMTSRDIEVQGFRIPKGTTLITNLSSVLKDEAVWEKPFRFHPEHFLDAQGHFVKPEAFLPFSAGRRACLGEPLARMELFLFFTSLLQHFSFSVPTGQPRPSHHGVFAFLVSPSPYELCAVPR

[26] = system: Human immunodeficiency virus 1; experiment: as §1, with “Ratio” for “Inhibition”, “of IC50 for NNRTI-resistant HIV1 12231 Nucleocapsid protein (11 to 55 residues) using Alexa488-5'-cTAR-3'-Dabcyl oligonucleotide as substrate to IC50 for” for “of”
[27] = system: Human immunodeficiency virus 1; experiment: Antiviral activity against INI-resistant HIV1 11845; format: functional, organism-based; settings: Human immunodeficiency virus 1, 11845
[28] = system: Human immunodeficiency virus 1; experiment: Antiviral activity against NNRTI-resistant HIV1 12231; format: functional, organism-based; settings: Human immunodeficiency virus 1, 12231

| SMILES | IC50 ([3]; read-out: IC50) [µM] | selectivity ratio [4] | EC50 [5] [µM] | CC50 at 168 h [6] [µM] | CC50 [7] [µM] | selectivity ratio at 7 days [8] | IC50 [3] | also measured |
| --- | --- | --- | --- | --- | --- | --- | --- | --- |
| C[C@@H](NC(=O)c1nc(-c2cccc(C(F)(F)F)n2)nc(O)c1O)C1CCCCC1 |  |  |  |  |  |  |  | IC35 [1]: 20 µM |
| O=C(NCC1CCCCC1)c1nc(-c2ccccn2)nc(O)c1O | 167 | 3 | 1.2 | 2.6 | 3.6 | 2 |  | inhibition [2]: inactive |
| Cc1ccnc(-c2nc(O)c(O)c(C(=O)N[C@H](C)C3CCCCC3)n2)c1 | 8 | 13 | 0.2 | 3.1 | 2.7 | 16 |  |  |
| CC(c1ccccc1)c1nc(O)c(O)c(C(=O)NCC2CCCCC2)n1 (stereo not given) |  |  |  |  |  |  | Not Active |  |
| O=C(NC1CCCCC1)c1nc(-c2ccccn2)nc(O)c1O | 300 |  |  |  |  |  |  |  |
| C[C@@H](NC(=O)c1nc(-c2cc(Cl)ccn2)nc(O)c1O)C1CCCCC1 | 2 | 30 | 0.1 | 2.5 | 3 | 25 |  | bioavailability [9]: 40%; Vd [10]: 1.2 L/kg; IC50 [11]: > 30 µM; clearance [12]: 37.1 mL/min/kg; IC50 [13]: > 30 µM; EC50 [14]: 0.01 µM; half-life at 3 µM [15]: > 6 h; Ratio IC50 [16]: 0.1; Ratio IC50 [17]: 0.7; half-life at 3 µM [18]: > 4 h; half-life [19]: 3.1 h; IC50 [20]: > 30 µM; half-life at 3 µM [21]: 1.7 h; half-life at 3 µM [22]: > 6 h; EC50 [23]: 0.02 µM; Ratio IC50 [24]: 0.2; IC50 [25]: > 30 µM; Ratio IC50 [26]: 0.8; EC50 [27]: 0.07 µM; EC50 [28]: 0.08 µM |
| C[C@@H](NC(=O)c1nc(-c2ccccn2)nc(O)c1O)C1CCCCC1 | 42 | 5 | 0.7 | 3 | 3.2 | 4 |  |  |
| CC(C)(C)c1nc(O)c(O)c(C(=O)NCC2CCCCC2)n1 |  |  |  |  |  |  | Not Active |  |
| O=C(NCC1CCCCC1)c1nc(-c2cccnc2)nc(O)c1O |  |  |  |  |  |  | Not Active |  |
| C[C@@H](NC(=O)c1nc(-c2ncccc2C(F)(F)F)nc(O)c1O)C1CCCCC1 |  |  |  |  |  |  |  | IC35 [1]: 20 µM |
| CCNC(=O)c1nc(-c2ccccn2)nc(O)c1O |  |  |  |  |  |  | Not Active |  |
| O=C(NCc1ccccc1)c1nc(-c2ccccn2)nc(O)c1O |  |  |  |  |  |  | Not Active |  |
| O=C(NCCC1CCCCC1)c1nc(-c2ccccn2)nc(O)c1O | 38 | 2 | 2.3 | 11 | 4.2 | 5 |  |  |
| Cc1ccnc(-c2nc(O)c(O)c(C(=O)N[C@@H](C)C3CCCCC3)n2)c1 | 41 |  |  |  |  |  |  |  |
